Source: ChEMBL document CHEMBL1137876, “Synthesis and biological evaluation of novel cytotoxic phospholipids for prostate cancer” (Bioorg Med Chem Lett, 2004)

Assays:
[1] = test system: CHO; experiment: Concentration required to inhibit tumor growth in CHO cells; assay type: functional, cell-based; conditions: Cricetulus griseus
Outline: (§1)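 SRB assay. Cells were exposed to compound at 0–100 µM for 96 h, then fixed with 10% trichloroacetic acid, washed five times with water, air dried overnight and stained with SRB. Protein-bound dye was read at 540 nm.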

[2] = test system: DU-145; experiment: Concentration required to inhibit proliferation of DU-145 prostate cancer cell lines; assay type: functional, cell-based; conditions: Homo sapiens; outline: as §1
[3] = Concentration required to inhibit tumor growth in RH7777 cells; assay type: functional, cell-based; outline: as §1
[4] = test system: PC-3; experiment: Concentration required to inhibit proliferation of PC-3 prostate cancer cell lines; assay type: functional, cell-based; conditions: Homo sapiens; outline: as §1
[5] = test system: LNCaP; experiment: Concentration required to inhibit proliferation of LNCaP prostate cancer cell lines; assay type: functional, cell-based; conditions: Homo sapiens; outline: as §1
[6] = Concentration required to inhibit proliferation of PPC-1 prostate cancer cell lines; assay type: functional, cell-based; conditions: Homo sapiens; outline: as §1
[7] = Concentration required to inhibit proliferation of TSU prostate cancer cell lines; assay type: functional, cell-based; conditions: Homo sapiens; outline: as §1
[8] = test system: LNCaP; experiment: Concentration required to inhibit proliferation of LNCaP prostate cancer cell lines; NA denotes not active; assay type: functional, cell-based, Homo sapiens; outline: as §1
[9] = test system: DU-145; experiment: Concentration required to inhibit proliferation of DU-145 prostate cancer cell lines; NA denotes not active; assay type: functional, cell-based, Homo sapiens; outline: as §1
[10] = Concentration required to inhibit proliferation of TSU prostate cancer cell lines; NA denotes not active; assay type: functional, cell-based, Homo sapiens; outline: as §1
[11] = test system: PC-3; experiment: Concentration required to inhibit proliferation of PC-3 prostate cancer cell lines; NA denotes not active; assay type: functional, cell-based, Homo sapiens; outline: as §1

| SMILES | IC50 [1] [µM] | IC50 [2] [µM] | IC50 [3] [µM] | IC50 [4] [µM] | IC50 [5] [µM] | IC50 [6] [µM] | IC50 [7] [µM] | IC50 [8] | IC50 [9] | IC50 [10] | IC50 [11] |
| --- | --- | --- | --- | --- | --- | --- | --- | --- | --- | --- | --- |
| CCCCCCCC/C=C/CCCCCCCCNC(=O)[C@@H](N)CO | 5.2 | 6.9 | 6.8 | 5.9 | 6.6 | 5.1 | 5.5 | – | – | – | – |
| CCCCCCCC/C=C/CCCCCCCCC(=O)NCCOP(=O)(O)O | > 50 | > 50 | > 50 | > 50 | – | 50 | > 50 | Not Active | – | – | – |
| CCCCCCCC/C=C/CCCCCCCCC(=O)NCCO | > 20 | – | > 20 | – | – | > 20 | – | Not Active | Not Active | Not Active | Not Active |
| CCCCCCCCNC(=O)[C@H](CO)NC(=O)CCCCCCC | > 100 | > 100 | – | 81.5 | > 100 | 81.2 | 93.8 | – | – | – | – |
| O=c1[nH]cc(F)c(=O)[nH]1 [FLUOROURACIL] | – | – | – | – | 4.9 | – | – | – | – | – | – |
